For 19 compounds, MIC, inhibition and MIC50 results are on record in ChEMBL document CHEMBL3351487, “Synthesis, molecular docking and anti-mycobacterial evaluation of new imidazo[1,2-a]pyridine-2-carboxamide derivatives” (Eur J Med Chem, 2015).

Molecules are shown by their SMILES. Converted amounts (≈) assume the structure as drawn.

For data set [1], the system named is Mycobacterium tuberculosis. As to the kind of experiment: Antimycobacterial activity against Mycobacterium tuberculosis H37Rv ATCC 27294 after 7 days by MABA method. The data set is classed as functional. The note with it: H37Rv ATCC 27294, 168 h. The method in brief: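 Inoculum from fresh LJ culture resuspended in 7H9-S (7H9 broth, 0.1% casitone, 0.5% glycerol, OADC), adjusted to McFarland No. 1 and diluted 1:20. Drug stocks diluted in 7H9-S to four-fold the highest final concentration. Plates sealed and incubated at 37 °C in normal atmosphere for 7 days, then alamar blue added.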

The nature of data set [2]: Cytotoxicity against HEK293T cells assessed as inhibition of cell growth at 50 ug/mL after 72 hrs by MTT assay. The data set is classed as cell-based, HEK-293T. To be noted: human, read-out: GI. The method in brief: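 HEK-293T cells exposed to each compound at one concentration (50) for 72 h. Viability was read from cellular conversion of MTT to formazan using a non-radioactive cell proliferation kit, and the result is given as percentage inhibition of cells.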

For the compound `Cn1cc(-c2ccc3nc(C(=O)NCc4ccc(F)cc4)cn3c2)cn1`, the MIC in data set [1] stood at 25 µg/mL (≈ 71.6 µM). Further, the inhibition at 72 h, 50 ug/mL in data set [2] was 36.1%.

In data set [1], `Nc1ncccc1-c1ccc2nc(C(=O)NCc3ccc(F)cc3)cn2c1` registered an MIC of 25 µg/mL (≈ 69.2 µM). Further, the inhibition at 72 h, 50 ug/mL in data set [2] is 40.8%.

In turn, `O=C(NCc1ccc(F)cc1)c1cn2cc(-c3cccc4ncccc34)ccc2n1` gave an MIC in data set [1] of 25 µg/mL (≈ 63.1 µM). Moreover, the inhibition at 72 h, 50 ug/mL in data set [2] worked out at 28.1%.

As to `O=C(O)CCc1ccc(-c2ccc3nc(C(=O)NCc4ccc(F)cc4)cn3c2)cc1`, in data set [1], the MIC is over 50 µg/mL.

In turn, `Cn1cc(-c2ccc3nc(C(=O)NCc4ccco4)cn3c2)cn1` gave an MIC in data set [1] of over 50 µg/mL.

Compound `Nc1ncccc1-c1ccc2nc(C(=O)NCc3ccco3)cn2c1` showed an MIC in data set [1] of 25 µg/mL (≈ 75 µM). In addition, the inhibition at 72 h, 50 ug/mL in data set [2] stood at 26.1%.

The compound `O=C(NCc1ccco1)c1cn2cc(-c3cccc4ncccc34)ccc2n1` displayed a minimal inhibitory concentration (MIC) in data set [1] of 25 µg/mL (≈ 67.9 µM). Further, the inhibition at 72 h, 50 ug/mL in data set [2] worked out at 24.8%.

As for `O=C(NCc1ccco1)c1cn2cc(-c3cnn(CCN4CCOCC4)c3)ccc2n1`, the MIC in data set [1] amounted to 12.5 µg/mL (≈ 29.7 µM). Further, the inhibition at 72 h, 50 ug/mL in data set [2] came to 34.1%.

Consider `CN1CCN(C(=O)c2ccc(-c3ccc4nc(C(=O)NCc5ccco5)cn4c3)cc2)CC1`, for which inhibition of growth in data set [1] (MIC) required 25 µg/mL (≈ 56.4 µM). Besides, the inhibition at 72 h, 50 ug/mL in data set [2] was 30.1%.

Turning to `O=C(NCc1ccncc1)c1cn2cc(-c3ccc(Cl)cc3)ccc2n1`, it took 6.25 µg/mL (≈ 17.2 µM) to inhibit growth in data set [1] (MIC). Further, the inhibition at 72 h, 50 ug/mL in data set [2] is 26.1%.

`COc1ccccc1-c1ccc2nc(C(=O)NCc3ccncc3)cn2c1` gave an MIC in data set [1] of 12.5 µg/mL (≈ 34.9 µM). Besides, in data set [2], the inhibition at 72 h, 50 ug/mL was found to be 31.6%.

With `Cn1cc(-c2ccc3nc(C(=O)NCc4ccc5c(c4)OCO5)cn3c2)cn1`, the minimum inhibitory concentration (MIC) in data set [1] was determined as 6.25 µg/mL (≈ 16.6 µM). In data set [2], the inhibition at 72 h, 50 ug/mL is 25.6%.

The compound `O=C(NC1CC1)c1cn2cc(-c3cnn(CCN4CCOCC4)c3)ccc2n1` showed an MIC in data set [1] of 25 µg/mL (≈ 65.7 µM). Moreover, the inhibition at 72 h, 50 ug/mL in data set [2] is 29.1%.

The compound `O=C(NCc1ccc(C(F)(F)F)cc1)c1cn2cc(-c3cccc4ncccc34)ccc2n1` displayed an MIC in data set [1] of 25 µg/mL (≈ 56 µM). Also, in data set [2], the inhibition at 72 h, 50 ug/mL is 37.8%.

In the case of `O=C(NCc1ccc(C(F)(F)F)cc1)c1cn2cc(-c3cnn(CCN4CCOCC4)c3)ccc2n1`, in data set [1], inhibition of growth (MIC) required 12.5 µg/mL (≈ 25.1 µM). The inhibition at 72 h, 50 ug/mL in data set [2] is 22.2%.

Compound `O=C(NC1CCOCC1)c1cn2cc(-c3cnn(CCN4CCOCC4)c3)ccc2n1` came in with an MIC in data set [1] of 6.25 µg/mL (≈ 14.7 µM). In addition, the inhibition at 72 h, 50 ug/mL in data set [2] stood at 30.1%.

Regarding `NNC(=O)c1ccncc1` [ISONIAZID], in data set [1], it took 0.36 µg/mL (≈ 2.63 µM) to inhibit growth (MIC).

As to `CO[C@H]1/C=C/O[C@@]2(C)Oc3c(C)c(O)c4c(O)c(c(/C=N/N5CCN(C)CC5)c(O)c4c3C2=O)NC(=O)/C(C)=C\C=C\[C@H](C)[C@H](O)[C@@H](C)[C@@H](O)[C@@H](C)[C@H](OC(C)=O)[C@@H]1C` [RIFAMPIN], the MIC in data set [1] came out at 0.02 µg/mL (≈ 0.0243 µM).

In data set [1], `CCc1nc2ccc(Cl)cn2c1C(=O)NCc1ccc(N2CCC(c3ccc(OC(F)(F)F)cc3)CC2)cc1` [TELACEBEC] had an MIC50 of 2.7 nM (≈ 1.5 ng/mL).
